Activity calls are given as the source filed them. No cut-off for these calls is given here.
What was measured:
Human alphaherpesvirus 2 = assay: Antiviral activity against HSV 2 infected in African green monkey Vero cells assessed as reduction in plaque formation incubated for 36 hrs by crystal violet staining based assay; type: functional, organism-based; conditions: Human alphaherpesvirus 2, Vero, 36 h; read-out: EC50
How it was run: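 Plaque reduction in Vero cells: virus adsorbed 60 min, then compound added in a carboxymethylcellulose overlay. Plaques counted after 36 h by crystal violet staining.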

Human gammaherpesvirus 4 = assay: Antiviral activity against EBV infected in human AKATA cells assessed as reduction in IgG-induced lytic virus replication measured at 48 hrs post-lytic induction by qRT-PCR analysis; type: functional, organism-based; conditions: human gammaherpesvirus 4, 48 h; read-out: EC50
[1] = Antiviral activity against Mouse Cytomegalovirus Smith (ATCC VR-1399) infected in mouse MEF cells assessed as reduction in plaque formation measured after 3 days by crystal violet staining based assay; type: functional, cell-based, Murine cytomegalovirus (strain Smith); conditions: Murid betaherpesvirus 1, ATCC VR-1399, MEF, 72 h; read-out: EC50
How it was run: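 Plaque reduction with MCMV Smith in mouse embryonic fibroblasts, with compound in a carboxymethylcellulose overlay. Assay ended at 3 days and plaques counted after crystal violet staining.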

Human betaherpesvirus 5 [2] = assay: (§1) Antiviral activity against pp28-luciferase expressing HCMV Towne infected in human HFF cells assessed as reduction in viral replication treated with compound at 24 hrs post viral infection at MOI of 1 PFU/cell and measured after 3 days by luciferase reporter gene assay; type: functional, organism-based; conditions: strain Towne
How it was run: (§2)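 Time-of-addition in HFFs infected with HCMV Towne (MOI 1). Add-on: compound added at 0, 6, 24 or 48 hpi. Removal: compound added right after infection and washed out after 0, 6, 24 or 48 h. Luciferase read at 72 hpi.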

Human betaherpesvirus 5 [3] = assay: as §1, with “immediately after” for “at 24 hrs post”, “PFU/cell followed by compound washout after 6 hrs” for “PFU/cell”; type: functional; conditions: strain Towne; how it was run: as §2
Human betaherpesvirus 5 [4] = assay: Antiviral activity against HCMV Towne infected in human HFF cells assessed as reduction in viral entry into host cell by measuring nuclear localization of pp65 at 5 uM treated with compound for 24 hrs followed by viral infection at MOI of 0.01 to 1 PFU/cell measured at 2 hrs post infection by immunofluorescence microscopy; type: functional, organism-based; conditions: strain Towne
How it was run: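 HFFs on chamber slides pretreated 24 h with compound diluted in serum-free medium, then infected with HCMV Towne for 2 h. Heparin 30 μM as positive entry-block control. Cells methanol-fixed, then stained with anti-pp65 (1:50) and rhodamine anti-mouse IgG, with DAPI. Nuclear pp65 viewed by fluorescence microscopy at 40x; repeated three times.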

Human betaherpesvirus 5 [5] = assay: Antiviral activity against HCMV Towne infected in human HFF cells assessed as reduction in viral DNA replication at 5 uM treated with compound following viral infection at MOI of 0.1 PFU/cell by US17 real time PCR analysis; type: functional, organism-based; conditions: strain Towne
How it was run: (§3)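 At set time points supernatants were harvested and cells lysed for DNA. Cell-associated viral DNA and supernatant viral DNA quantified by real-time PCR targeting a 151-bp conserved US17 region.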

Human betaherpesvirus 5 [6] = assay: Antiviral activity against HCMV Towne infected in human HFF cells assessed as reduction in viral DNA yields in the supernatant at 5 uM treated with compound following viral infection at MOI of 0.1 PFU/cell by US17 real time PCR analysis; type: functional, organism-based; conditions: strain Towne; how it was run: as §3
HFF = assay: Cytotoxicity against human HFF cells assessed as reduction in cell viability incubated for 72 hrs or 10 days by MTT assay; type: cell-based
How it was run: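 MTT assay on uninfected cells exposed to compound for 72 h or 8–10 days, matching the antiviral assay durations. MTT (5 mg/mL stock in PBS) added, then 2–3 h at 37 °C. Formazan absorbance read at 560 nm.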

Compound | EC50 (Human alphaherpesvirus 2) [nM] | EC50 (Human gammaherpesvirus 4) [nM] | EC50 [1] [nM] | Activity (Human betaherpesvirus 5 [2]) | Activity (Human betaherpesvirus 5 [3]) | Activity (Human betaherpesvirus 5 [4]) | Activity (Human betaherpesvirus 5 [5]) | Activity (Human betaherpesvirus 5 [6]) | CC50 (HFF) [nM]
Nc1nc2c(ncn2COC(CO)CO)c(=O)[nH]1 [GANCICLOVIR] | 580 | 5200 | 960 | inactive | Active | inactive | Active | Active | 
Nc1nc(O)c2ncn(COC(CO)CO)c2n1 [GANCICLOVIR] |  |  |  |  |  |  |  |  | > 200000

Reference: ChEMBL document CHEMBL4354867, “Validation and Characterization of Five Distinct Novel Inhibitors of Human Cytomegalovirus” (J Med Chem, 2020)
